Measured values: ChEMBL document CHEMBL1151806, “Indolizidine, antiinfective and antiparasitic compounds from Prosopis glandulosa var. glandulosa” (J Nat Prod, 2009)
Converted amounts (≈) assume the structure as drawn. The source made the active and inactive calls. The calls are words filed in the database; no cut-off is given here.

Assays:
Plasmodium falciparum [1] = assay: Antimalarial activity after 72 hrs against […] Plasmodium falciparum D6 by pLDH activity; format: functional, organism-based; details: D6, 72 h
In short: (§1)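 P. falciparum-infected red cells (2% parasitemia, 2% hematocrit) in RPMI-1640 with 10% human serum and 60 μg/mL amikacin, exposed to serial sample concentrations. Gassed with 90% N2/5% O2/5% CO2, incubated 37 °C for 72 h. Parasite LDH activity read colorimetrically with Malstat reagent.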

LLC-PK1 = assay: Cytotoxicity against pig LLC-PK1 cells after 48 hrs by neutral red assay; format: cell-based, Sus scrofa; details: Sus scrofa, LLC-PK1, 48 h; read-out: IC50
In short: (§2)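 Cells seeded at 25,000/well, incubated 24 h, then exposed to samples for 48 h. Viable cells measured by Neutral Red uptake. IC50 from logarithmic plots of growth inhibition vs concentration. Doxorubicin positive control, DMSO vehicle control.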

Vero [2] = assay: Cytotoxicity against african green monkey Vero cells at 4760 ng/mL; format: cell-based, Chlorocebus sabaeus
Vero [3] = assay: Cytotoxicity against african green monkey Vero cells after 48 hrs by neutral red assay; format: cell-based, Chlorocebus sabaeus; in short: as §2
[4] = Selectivity index, IC50 for african green monkey (Cercopithecus aethiops) Vero cells to IC50 for chloroquine-sensitive Plasmodium falciparum D6; format: functional
In short: (§3)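 Selectivity index = IC50 against VERO cells divided by IC50 against P. falciparum (D6 or W2, respectively), each from the corresponding in-house assay.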

Candida albicans = assay: Antimicrobial activity against Candida albicans ATCC 90028 by NCCLS method; format: functional, organism-based
In short: (§4)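 Samples serially diluted in 20% DMSO/saline, tested in duplicate. Inocula set by OD630: C. albicans RPMI pH 4.5, 1·10^4 CFU/mL; C. neoformans Sabouraud dextrose, 1·10^5; MRSA cation-adjusted Mueller-Hinton pH 7.3, 5·10^5; M. intracellulare 7H9/OADC + 5% Alamar Blue pH 7.3, 2·10^6; A. fumigatus RPMI pH 7.3 + 5% Alamar Blue, 3·10^4.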

Leishmania donovani = assay: Antileishmanial activity against Leishmania donovani promastigotes after 48 hrs by alamar blue assay; format: functional, organism-based
Aspergillus fumigatus = assay: Antimicrobial activity against Aspergillus fumigatus ATCC 90906 by alamar blue assay; format: functional, organism-based; in short: as §4
Cryptococcus neoformans = assay: Antimicrobial activity against Cryptococcus neoformans ATCC 90113 by NCCLS method; format: functional, organism-based; in short: as §4
[5] = Selectivity index, IC50 for african green monkey (Cercopithecus aethiops) Vero cells to IC50 for […]; format: functional; in short: as §3
[6] = tested on: Mycobacterium intracellulare; assay: Antimicrobial activity against Mycobacterium intracellular ATCC 23068 by alamar blue assay; format: functional, organism-based
In short: as §4, with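 “3·10^4. Read at 630 nm or 544ex/590em before and after incubation.” for “3·10^4.”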

Staphylococcus aureus = assay: Antimicrobial activity against methicillin-resistant Staphylococcus aureus ATCC 43300 by NCCLS method; format: functional, organism-based; in short: as §4
KB = assay: Cytotoxicity against human KB cells after 48 hrs by neutral red assay; format: functional, cell-based; in short: as §2
SK-MEL = assay: Cytotoxicity against human SK-MEL cells after 48 hrs by neutral red assay; format: functional, cell-based; in short: as §2
Plasmodium falciparum [7] = assay: Antimalarial activity after 72 hrs against chloroquine-resistant Plasmodium falciparum W2 by pLDH activity; format: functional, organism-based; details: W2, 72 h; in short: as §1
BT-549 = assay: Cytotoxicity against human BT549 cells after 48 hrs by neutral red assay; format: functional, cell-based; details: BT-549, 48 h; in short: as §2
Vero [8] = assay: Cytotoxicity against african green monkey Vero cells; format: cell-based; details: Chlorocebus sabaeus; in short: as §2
SK-OV-3 = assay: Cytotoxicity against human SKOV3 cells after 48 hrs by neutral red assay; format: functional, cell-based; details: SK-OV-3, 48 h; in short: as §2
[9] = Aspergillus fumigatus, ATCC 90906

SMILES | IC50 (Plasmodium falciparum [1]) [µg/mL] | IC50 (LLC-PK1) [µg/mL] | IC50 (Vero [2]) | Ratio IC50 [4] | IC50 (Candida albicans) | IC90 (Leishmania donovani) [µg/mL] | IC50 (Cryptococcus neoformans) [µg/mL] | Ratio IC50 [5] | IC50 [6] [µg/mL] | MIC [6] [µg/mL] | IC50 (Staphylococcus aureus) [µg/mL] | also measured
C[C@@H]1CC[C@H]2[C@@H](C)C(=O)O[C@@H]3O[C@@]4(C)CC[C@@H]1[C@]32OO4 [ARTEMISININ] | 0.016 (≈ 0.0567 µM) | 0.6 (≈ 2.13 µM) | Non-toxic | – | – | – | – | – | – | – | – | IC50 (Vero [3]; Chlorocebus sabaeus, Vero, 48 h, read-out: IC50): > 4.76 µg/mL
C[C@@H]1N[C@H](CCCCCCCCCCC2=C[C@@H](CCCCCCCCCC[C@@H]3CC[C@@H](O)[C@H](C)N3)[C@@H]3CCCN3C2)CC[C@H]1O.Cl.Cl | 0.6 | – | Non-toxic | >7.9 | Not Active | 7 | 2 | >8.5 | 9.5 | 20 | 3 | IC50 (Aspergillus fumigatus): Not Active
C[C@@H]1N[C@H](CCCCCCCCCCc2cc(CCCCCCCCCC[C@H]3CC[C@@H](O)[C@@H](C)N3)c[n+]3c2CCC3)CC[C@H]1O [ISOPROSOPILOSIDINE] | – | 21.3 | – | >567 | Not Active | 2.5 | 0.55 | >198 | 1.5 | 2.5 | 0.6 | IC50 (KB): 7 µg/mL; IC50 (SK-MEL): 3.3 µg/mL; MFC (Candida albicans): inactive; MIC (Candida albicans): inactive; IC50 (Plasmodium falciparum [7]): 0.12 µg/mL; IC50 (Vero [3]; vero): Not Active; MFC (Aspergillus fumigatus; [9]): 10 µg/mL; MIC (Aspergillus fumigatus; [9]): 10 µg/mL; IC50 (Aspergillus fumigatus; Aspergillus fumigatus, ATCC 90906, read-out: IC50): 6.5 µg/mL; IC50 (BT-549): 6.75 µg/mL; MFC (Cryptococcus neoformans): 1.25 µg/mL; MIC (Cryptococcus neoformans): 1.25 µg/mL; IC50 (Vero [8]): > 23.8 µg/mL; IC50 (SK-OV-3): 4.5 µg/mL; MBC [6]: inactive; MBC (Staphylococcus aureus): 20 µg/mL
N=C(N)c1ccc(OCCCCCOc2ccc(C(=N)N)cc2)cc1 [PENTAMIDINE] | – | – | – | – | – | 2 (≈ 5.87 µM) | – | – | – | – | – | IC50 (Leishmania donovani): 0.5 µg/mL (≈ 1.47 µM)
